The source of these data is ChEMBL document CHEMBL3808312, “Bioactive Constituents of Glycyrrhiza uralensis (Licorice): Discovery of the Effective Components of a Traditional Herbal Medicine” (J Nat Prod, 2016).

The source made the active and inactive calls. The calls are words filed in the database; no cut-off is given here.

Series [1] concerns Mus musculus. The series is described as follows: Hepatoprotective activity in C57BL/6J mouse assessed as prevention of CCL4-induced severe hepatic lesions at 5 mg/kg, ip administered qd for 3 days followed by CCL4 addition at 3 hrs post last dose measured after 24 hrs by hematoxylin-eosin staining. Format: functional, organism-based. The method, boiled down: (§1)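 Seven-week-old male C57BL/6J mice, n = 10/group, given compound in corn oil (0.5 or 1 mg/mL) at 5 or 10 mg/kg ip once daily for 3 days. CCl4 at 200 μL/kg ip (2% v/v in corn oil) given 3 h after the last dose. Sacrifice at 24 h. Serum ALT/AST measured; liver GSH by GSH/GSSG kit normalized to BCA protein; left lobe H&E stained and scored blind at 4× and 20×.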

The test system of series [2] is Mus musculus. Briefly: Hepatoprotective activity in ip dosed C57BL/6J mouse assessed as reduction in CCL4-induced serum ALT level administered qd for 3 days followed by CCL4 addition at 3 hrs post last dose measured after 24 hrs. Format: functional, organism-based. In a few lines:
as §1

Series [3] has as its target T1, Nuclear factor erythroid 2-related factor 2 (Homo sapiens) (UniProt Q16236).
T1 sequence (whole entry): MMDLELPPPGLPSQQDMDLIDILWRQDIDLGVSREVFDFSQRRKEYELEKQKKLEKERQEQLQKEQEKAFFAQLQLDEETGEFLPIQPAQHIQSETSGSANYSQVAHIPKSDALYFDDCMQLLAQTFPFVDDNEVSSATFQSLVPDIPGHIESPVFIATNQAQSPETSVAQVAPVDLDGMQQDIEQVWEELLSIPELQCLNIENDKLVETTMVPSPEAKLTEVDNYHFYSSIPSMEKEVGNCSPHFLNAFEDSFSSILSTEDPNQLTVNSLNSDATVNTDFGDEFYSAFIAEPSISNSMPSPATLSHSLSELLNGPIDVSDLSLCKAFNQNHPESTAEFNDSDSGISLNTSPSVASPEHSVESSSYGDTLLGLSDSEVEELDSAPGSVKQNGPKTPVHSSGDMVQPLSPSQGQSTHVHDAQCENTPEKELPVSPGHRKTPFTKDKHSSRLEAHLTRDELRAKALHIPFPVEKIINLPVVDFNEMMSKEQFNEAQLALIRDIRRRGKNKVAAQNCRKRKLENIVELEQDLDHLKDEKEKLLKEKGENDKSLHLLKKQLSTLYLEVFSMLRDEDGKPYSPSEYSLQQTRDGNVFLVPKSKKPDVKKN
The series is described as follows: Activation of NRF2 in human HepG2 cells assessed as upregulation of HO-1 level by Western blot analysis. It counts as cell-based. In a few lines: (§2)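 HepG2 cells treated with or without compound. HO-1 and NQO1 transcripts measured by RT-PCR after total RNA extraction and reverse transcription, amplified against β-actin with human primers. For protein, 20 μg lysate (RIPA) separated on 10% SDS-PAGE, blotted to PVDF, probed with antibodies to Nrf2, HO-1, NQO-1 and β-actin, and detected by ECL.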
In general terms: In western blotting, separated proteins are transferred to a membrane and probed.

In the next series the test system is HepG2. Briefly: Toxicity in human HepG2 cells at 20 to 40 uM. It counts as cell-based. To be noted: hepg2, 40 µM.
Series [4] has as its target T2, Tyrosinase (Homo sapiens) (UniProt P14679).
T2 sequence (whole entry): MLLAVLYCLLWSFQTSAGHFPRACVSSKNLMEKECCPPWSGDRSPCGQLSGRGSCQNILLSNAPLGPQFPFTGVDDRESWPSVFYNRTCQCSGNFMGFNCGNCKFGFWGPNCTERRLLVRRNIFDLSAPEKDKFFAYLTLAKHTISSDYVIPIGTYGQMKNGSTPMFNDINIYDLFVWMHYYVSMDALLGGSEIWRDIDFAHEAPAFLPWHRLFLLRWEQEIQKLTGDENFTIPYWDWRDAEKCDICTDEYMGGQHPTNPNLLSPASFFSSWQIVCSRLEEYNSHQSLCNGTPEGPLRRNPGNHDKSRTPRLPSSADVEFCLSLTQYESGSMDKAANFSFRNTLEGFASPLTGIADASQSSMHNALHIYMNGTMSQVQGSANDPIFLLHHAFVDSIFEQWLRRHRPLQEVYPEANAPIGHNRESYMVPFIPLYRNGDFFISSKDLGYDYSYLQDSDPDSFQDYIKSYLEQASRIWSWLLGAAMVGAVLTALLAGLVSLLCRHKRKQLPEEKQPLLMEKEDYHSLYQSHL
Briefly: Inhibition of tyrosinase (unknown origin) using L-tyrosine as substrate assessed as oxidation of L-tyrosine at 20 uM after 15 mins. The method, boiled down: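 Tyrosinase at 333 U/mL (stock) in 45 mM sodium phosphate, pH 6.6, with 2 mM L-tyrosine (stock). Incubated 37 °C for 15 min; oxidation read at 492 nm. Screened at 20 μM; dose-response for IC50. Glyasperin C positive control.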

The test system of series [5] is Mus musculus. The series is described as follows: Hepatoprotective activity in ip dosed C57BL/6J mouse assessed as reduction in CCL4-induced serum AST level administered qd for 3 days followed by CCL4 addition at 3 hrs post last dose measured after 24 hrs. Format: functional, organism-based. In a few lines: as §1
Series [6] relates to Mus musculus. The series is described as follows: Hepatoprotective activity in C57BL/6J mouse assessed as attenuation of CCL4-mediated GSH level depletion measured as GSH level […] of protein at 10 mg/kg, ip administered qd for 3 days followed by CCL4 addition at 3 hrs post last dose measured after 24 hrs by GSH/GSSG assay (reference value: 0.86 +/- 0.38 nmol). It counts as functional. The method, boiled down: as §1

The target of series [7] is T1, Nuclear factor erythroid 2-related factor 2 (Homo sapiens). Briefly: Activation of NRF2 in human HepG2 cells assessed as induction of HO-1 transcription by RT-PCR analysis. It counts as cell-based. The method, boiled down:
as §2

The target is the same in series [8]. Briefly: Activation of NRF2 in human HepG2 cells by Western blot analysis. It counts as cell-based. The method, boiled down:
as §2

The test system of series [9] is Mus musculus. Briefly: In vivo NRF2 activation in ip dosed C57BL/6J mouse assessed as increase in liver transcription of HO-1 administered as qd for 3 days measured 3 hrs post last dose by qRT-PCR analysis. Format: functional, organism-based. The method, boiled down:
(§3)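 Male C57BL/6J mice given compound in corn oil at 5 or 10 mg/kg ip for three consecutive days; controls received corn oil. Liver harvested 3 h after final dose. HO-1 and NQO-1 mRNA measured by qRT-PCR with mouse primers. Nrf2 and HO-1 protein measured by Western blot (20 μg, 10% SDS-PAGE, ECL).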

Series [10] has as its target T1, Nuclear factor erythroid 2-related factor 2 (Homo sapiens). The series is described as follows: Activation of NRF2 transcription in human HepG2C8 cells at 20 uM after 6 hrs by luciferase reporter gene assay relative to control. Format: cell-based. In a few lines:
(§4)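 Luciferase reporter in HepG2C8 cells, which are HepG2 stably transfected with an Nrf2 luciferase reporter and grown in MEM. Screened at 10 μM, with dose-response over 2.5−40 μM. Activity expressed as fold of control. tBHQ positive control.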

The next series relates to Influenza A virus. Briefly: Antiviral activity against Influenza A virus A/WSN/33(H1N1) infected in MDCK cells at 100 uM preincubated with virus for 15 mins followed by cells addition measured at 36 hrs post infection. It counts as functional, A/WSN/1933(H1N1). The method, boiled down: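 MDCK canine kidney cells grown in DMEM and infected with influenza A/WSN/33 (H1N1). Compounds screened at 100 μM. Oseltamivir phosphate served as the positive control.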

For series [11], the target named is T1, Nuclear factor erythroid 2-related factor 2 (Homo sapiens). The series is described as follows: Activation of NRF2 in human HepG2 cells assessed as induction of NQO-1 transcription by RT-PCR analysis. It counts as cell-based. In a few lines: as §2
Series [12] has the same target. The series is described as follows: Activation of NRF2 transcription in human HepG2C8 cells at 10 uM after 6 hrs by luciferase reporter gene assay relative to control. Format: cell-based. In a few lines:
as §4

For series [13] the target is unchanged. Briefly: Activation of NRF2 transcription in human HepG2C8 cells at 40 uM after 6 hrs by luciferase reporter gene assay relative to control. Format: cell-based. The method, boiled down: as §4
Series [14] deals with Mus musculus. Briefly: Hepatoprotective activity in C57BL/6J mouse assessed as attenuation of CCL4-mediated GSH level depletion measured as GSH level […] of protein at 5 mg/kg, ip administered qd for 3 days followed by CCL4 addition at 3 hrs post last dose measured after 24 hrs by GSH/GSSG assay (reference value: 0.86 +/- 0.38 nmol). It counts as functional. The method, boiled down: as §1

For series [15], the system named is Mus musculus. The series is described as follows: In vivo increase in HO-1 levels in C57BL/6J mouse liver at 5 to 10 mg/kg, ip qd administered for 3 days measured 3 hrs post last dose by Western blot analysis. Format: functional, organism-based. In a few lines:
as §3

For series [16], the target named is T1, Nuclear factor erythroid 2-related factor 2 (Homo sapiens). Briefly: Activation of NRF2 transcription in human HepG2C8 cells after 6 hrs by luciferase reporter gene assay. It counts as cell-based. The method, boiled down:
as §4
A general note: In a reporter assay the amount or activity of a reporter protein is the signal.

For series [17], the system named is Mus musculus. The series is described as follows: In vivo NRF2 activation in ip dosed C57BL/6J mouse assessed as increase in liver transcription of NQO-1 administered as qd for 3 days measured 3 hrs post last dose by qRT-PCR analysis. Format: functional, organism-based. The method, boiled down: as §3
The test system of series [18] is Mus musculus. The series is described as follows: In vivo increase in NRF2 levels in C57BL/6J mouse liver at 5 to 10 mg/kg, ip qd administered for 3 days measured 3 hrs post last dose by Western blot analysis. Format: functional, organism-based. The method, boiled down:
as §3

Turning to `COc1cc(O)ccc1/C=C/C(=O)c1ccc(O)cc1` [ECHINATIN], the result in the series with Mus musculus [1], in the series with Mus musculus [15] and with Mus musculus [18] was Active. Also, the Activity entry in the series with Mus musculus [2] was “Dose-dependent effect”; in [3], “Dose-dependent effect”; with HepG2, “Toxic”; in the series on Mus musculus [5] it was “Dose-dependent effect”; in the series on Mus musculus [6] it was 2.58 nmol; in [7], “Dose-dependent effect”. For the same compound, the Activity entry is “Dose-dependent effect” in [8]; “Dose-dependent effect” in the series on Mus musculus [9]; above 30% in the series on Influenza A virus; “Dose-dependent effect” in series [11]; 2.42 nmol in the series with Mus musculus [14]; “Dose-dependent effect” in series [16]. Further, the Activity entry in the series on Mus musculus [17] is “Dose-dependent effect”. Moreover, the inhibition result in series [4] was “Active”. Further, the fold change (FC) in [10] is 6.8; in [12], 5.46; in series [13] it was 4.3.
